Assay outcomes as filed in PubChem BioAssay.
hIAP act: increases human intestinal alkaline phosphatase activity | P09923 | 330,000 compounds, 0.16% hits | activation factor at 10 µM | AID 2524 | purified human IAP, CDP-Star luminescence, 30 min; stronger effect = higher value; 1 = vehicle-only enzyme, 0 = enzyme-free background;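 active means activation factor of the enzyme at least 2-fold when tested at 20 µM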
Target sequence (P09923 whole entry, looked up): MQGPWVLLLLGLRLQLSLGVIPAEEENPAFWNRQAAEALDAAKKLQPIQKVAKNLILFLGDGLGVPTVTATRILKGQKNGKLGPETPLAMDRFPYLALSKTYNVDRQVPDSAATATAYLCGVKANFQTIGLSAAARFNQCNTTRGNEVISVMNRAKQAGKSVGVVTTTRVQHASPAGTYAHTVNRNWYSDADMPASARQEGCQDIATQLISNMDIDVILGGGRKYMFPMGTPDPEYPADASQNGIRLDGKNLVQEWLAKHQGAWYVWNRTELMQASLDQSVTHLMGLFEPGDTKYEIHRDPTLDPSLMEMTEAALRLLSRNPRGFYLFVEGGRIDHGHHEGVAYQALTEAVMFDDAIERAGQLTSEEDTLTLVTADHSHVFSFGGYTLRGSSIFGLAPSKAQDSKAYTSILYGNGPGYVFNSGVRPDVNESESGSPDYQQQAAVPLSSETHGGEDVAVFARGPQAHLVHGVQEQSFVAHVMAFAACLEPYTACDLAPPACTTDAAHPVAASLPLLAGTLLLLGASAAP
hIAP block: human IAP inhibition. purified IAP, CDP-Star luminescence, 30 min. inhibition, % at 10 µM. 330,000 compounds, 0.12% hits;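 active means inhibition reaching a set limit with compound at 10 µM in the primary screen, cut at about 35% in these data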;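 further: plate controls were DMSO wells with enzyme for no effect and no-enzyme buffer wells for full effect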
mIAP block: mouse IAP inhibition. purified mouse IAP, CDP-Star luminescence, 30 min. inhibition, % at 10 µM. 330,000 compounds, 0.2% hits;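 active means inhibition of at least 40% at 10 µM in the primary screen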;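 further: plate controls were DMSO with enzyme for no effect and no enzyme wells for full effect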
bIAP inhibitor: blocks bovine intestinal alkaline phosphatase activity; purified bovine IAP, CDP-star luminescence, 30 min; 190,000 tested, under 10 active; inhibition, % at 20 µM;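 active means over 50% inhibition of intestinal alkaline phosphatase at 20 µM in the single-dose screen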
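System: purified bovine intestinal alkaline phosphatase (IAP) enzyme; Input: IAP diluted 1/65,000,000 in the well; Measured by: CDP-star luminescence signal; Compound dosing: 20 µM single dose; Incubation: 30 min reaction at room temperature.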
mIAP activ: mouse IAP activation; muIAP, CDP-Star luminescence, 30 min; stronger effect = higher value; 1 = vehicle-only enzyme signal, 0 = enzyme-free wells; activation factor at 10 µM; 330,000 compounds, 0.24% hits;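 active means activation factor of at least 2 at 20 µM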
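System: mouse IAP enzyme. Reagent: CDP-Star chemiluminescent phosphatase substrate. Benchmarks: DMSO wells, no-enzyme wells. Times: 30 min enzyme-substrate-compound incubation at room temperature. Detection: luminescence from enzymatic CDP-Star hydrolysis. Doses: test compounds delivered from DMSO solution.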
bIAP activator: increases bovine intestinal alkaline phosphatase activity; purified bovine IAP, CDP-star luminescence, 30 min; stronger effect = higher value; fold of DMSO-control signal, blank-subtracted; activation factor at 20 µM; 200,000 compounds, 0.17% hits; AID 1016;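 active means activation factor of 2 or more at 20 µM, a signal rise over negative controls twice the positive control's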
hIAP act confirm: human IAP activation confirmation. activation (%Activity, negative = activation), % at 8.3 µM. shares compounds with hIAP act. 880 compounds, 10% hits. purified IAP, CDP-Star luminescence, 30 min; stronger effect = lower value. AID 434926;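 active means at least twofold enzyme activation in any of six single-dose repeats, which the averaged readout prints as negative percent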
Active calls of the source: *; x = not tested or not shown. A selection: hits, their analogues and other compounds. The true share with any hit is near 0.72%.

SMILES	hIAP act	hIAP block	mIAP block	bIAP inhibitor	mIAP activ	bIAP activator	hIAP act confirm
CCCC(=O)NC(=S)Nc1ccc(S(=O)(=O)N2CCc3ccccc32)cc1	0.932	6.8	11.2	x	0.888	x	x
CC(C)=CCc1c(O)ccc(C2COc3c(CC=C(C)C)c(O)cc(O)c3C2=O)c1O (stereo unspecified)	1.11	-11.2	13.7	x	0.863	x	x
CCCc1nc(NC(=O)c2ccccc2)nc(NC(=O)c2ccccc2)n1	1.02	-1.8	3.6	x	0.964	x	x
CC(C)(C)OC(=O)NCCCC[C@H](NC(=O)c1[nH]cnc1C(=O)Nc1ccc(CNC(=O)OC(C)(C)C)cc1)C(=O)OC(C)(C)C	2.72*	-172.2	-2.5	x	1.02	x	8.4
Cc1nn(CC(=O)O)c(C)c1NC(=O)c1cccs1	0.582	41.8*	-1.8	x	1.02	x	14.4
Cc1c(CCOC(=O)CC23CC4CC(CC(C)(C4)C2)C3)sc[n+]1CC(=O)c1ccccc1	0.984	1.6	37.6	43.0	0.624	0.6	x
O=C(NNC(=S)NC(=O)c1ccccc1[N+](=O)[O-])c1ccccc1O	2.35*	-135.1	27.1	-43.9	0.729	1.4	27.4
Cc1ccc2c(C)c(C(=O)N3CCN(C4CCS(=O)(=O)C4)CC3)oc2c1C (stereo unspecified)	1.31	-30.7	0.6	x	0.994	x	x
O=c1c2ccccc2nc2sc(Nc3cccc(Cl)c3)nn12	1.04	-3.7	9.2	x	0.908	x	x
COc1cccc(C2c3c(-c4ccccc4O)n[nH]c3C(=O)N2Cc2ccco2)c1 (stereo unspecified)	2.1*	-110.3	2.5	x	0.975	x	4.2
CC(c1ccccc1)C(Cc1nc2ccccc2[nH]1)c1nc2ccccc2[nH]1 (stereo unspecified)	2.18*	-118.3	-70.6	-306.1	1.71	4.1*	6.2
CCc1nnc(NC(=O)CN2CCN(Cc3ccc(C)cc3)CC2)s1	1	-0.3	4.9	x	0.951	x	x
O=C(N/N=C/c1c(O)ccc2ccccc12)c1[nH]ncc1Br	2.21*	-120.5	23.4	11.2	0.766	0.9	42.8
COc1ccc(/C=C(\CC(=O)O)c2nc3ccccc3o2)cc1	1.13	-13.3	-10.7	-11.5	1.11	1.1	x
O=C(Nc1ccc(Cl)c(Cl)c1)Oc1ccc(NC(=O)c2ccco2)cc1	2*	-100.3	-119.9	-0.4	2.2*	1	-70.1
O=C(CC1C[C@H](C(=O)N2CCOCC2)[C@@]2(CCC3CCCC3)c3[nH]c4ccccc4c3CCN2C1=O)NCCC1=CCCCC1 (stereo partly specified)	1.07	-6.9	1.2	x	0.988	x	x
COc1ccc(C2c3ccc(O)cc3Oc3ncn4nc(-c5ccncc5)nc4c32)cc1OC (stereo unspecified)	0.591	40.9*	14.4	x	0.856	x	3.7
Cc1cccc(C(=O)OCC(=O)N2CCCCCC2)c1C	1.07	-6.7	-5.7	x	1.06	x	x
COc1ccc(OC)c(/C=N/NC(=O)CSc2cc(C)nc3c(OC)cccc23)c1	0.924	7.6	-11.9	-1.9	1.12	1	x
COC(=O)/C=C1\N/C(=N/c2nc(C)c3cc(OC)ccc3n2)NC1=O	2.54*	-154.1	0.6	x	0.994	x	-12.5
O=C1CC(c2ccccc2)c2c(O)cc(O)cc2O1 (stereo unspecified)	0.94	6.0	-2.8	14.3	1.03	0.9	x
CC1CCCC(C)N1C(=O)COc1ccc(C(=O)N/N=C/c2ccc(C(=O)O)cc2)cc1 (stereo unspecified)	1.19	-18.9	2.6	8.5	0.974	0.9	x
COc1ccc(/C=C/c2nc(-c3ccccc3O)n[nH]2)cc1OC	1.64	-64.4	11.3	17.7	0.887	0.8	x
COc1cc(NC(=O)CCc2nnc3ccc(N4CCOCC4)nn23)cc(OC)c1OC	1.33	-32.8	-4.8	x	1.05	x	x
COc1ccc(/C(C)=N/OC/C(O)=C(\C#N)c2nc3ccccc3[nH]2)cc1	1.29	-29.5	5.8	9.3	0.942	0.9	x
SMILES	hIAP act	hIAP block	mIAP block	bIAP inhibitor	mIAP activ	bIAP activator	hIAP act confirm
O=c1cc(-c2ccc(O)c(O)c2)oc2cc(O)cc(O)c12	0.425	57.5*	34.1	x	0.659	x	-2.3
Cc1cc(OCC(=O)Nc2ncn[nH]2)ccc1Cl	2.01*	-100.7	-4.0	x	1.04	x	-87.0*
Cc1cccc(C)c1Nc1ncnc(N)c1[N+](=O)[O-]	0.785	21.5	1.0	16.0	0.99	0.8	x
Nc1ccc(-c2c3ccc(=O)cc-3oc3cc(O)ccc23)cc1C(=O)O	0.643	35.7*	26.3	x	0.737	x	64.5
O=C(C1CCN(S(=O)(=O)c2ccccc2)CC1)N1CCOCC1	0.596	40.4*	9.0	9.8	0.91	0.9	-26.2
Cc1ccc(C(=O)NC(=S)NNC(=O)c2ccccc2O)cc1	2.39*	-138.9	30.1	x	0.699	x	17.7
COC(=O)c1ccc(C(=O)NC2CCSc3ccccc32)cc1 (stereo unspecified)	0.967	3.3	7.8	x	0.922	x	x
